In ChEMBL document CHEMBL4342521 (J Med Chem, 2020):

Columns and labels:
[1] = AUC (0 to infinity) in CD1 mouse at 5 mg/kg, iv after 24 hrs by LC-MS/MS analysis; format: ADME, organism-based; set-up: dose 5 mg/kg, route intravenous, time infinity; conditions: in vivo
Method in brief: (§1)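 Male CD-1 mice, fasted overnight, 3 per route; compound in PBS with 5% DMSO, iv bolus 5 mg/kg or oral gavage 20 mg/kg. Blood sampled at 5, 15, 30 min and 1–24 h. Plasma protein-precipitated with acetonitrile plus internal standard, quantified by LC-MS/MS (MRM). AUC by linear trapezoidal method; parameters by non-compartmental analysis.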

[2] = Cmax in CD1 mouse at 20 mg/kg, po via gavage after 24 hrs by LC-MS/MS analysis; format: ADME, organism-based; set-up: dose 20 mg/kg, route oral; conditions: in vivo; method in brief: as §1

CCCNNC(=O)/C=C/c1ccc(CNCCc2c(C)[nH]c3ccccc23)cc1.O=C(O)C(F)(F)F
AUC [1]: 334 ng·h/mL | Cmax [2]: 45.1 ng/mL
